Consider 19 compounds from ChEMBL document CHEMBL1132419 (J Med Chem, 1999).

By IC50 is commonly meant the midpoint of a concentration-inhibition curve. Low readings indicate greater potency, high ones weaker potency. By ED50 is commonly meant the dose at which the effect has come halfway, by size or by number of responders.

The structures appear in SMILES notation.

One test concerns Plasmodium falciparum. The experiment in a line: Antimalarial activity against chloroquine-sensitive Plasmodium falciparum NF54. In kind it is functional, organism-based.
For the next test, the system named is Plasmodium berghei. The experiment in a line: Antimalarial activity against Plasmodium berghei N. To be noted: Mus musculus.
Test [1] has as its system Mus musculus. The experiment in a line: In vivo antimalarial activity against Plasmodium berghei N on subcutaneous administration. In kind it is functional. To be noted: sc. An outline of the steps: (§1)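 Mice, 5 per dose group, given 1, 3, 10 or 30 mg/kg once daily for 4 days by the route stated; ED values derived from the four-dose series.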
Test [2] deals with Mus musculus. Nature of the test: In vivo antimalarial activity against Plasmodium berghei N on oral administration. In kind it is functional. The method, boiled down: as §1

Compound `C[C@H]1[C@H](c2cccn2Cc2ccco2)O[C@@H]2OC3(C)CC[C@H]4[C@H](C)CC[C@@H]1[C@@]24OO3` (single isomer, unassigned) yielded an IC50 in the test on Plasmodium falciparum of 9.4 nM.
Still for that read-out and setting: as for `C[C@H]1[C@H](c2cccn2Cc2ccccc2)O[C@@H]2OC3(C)CC[C@H]4[C@H](C)CC[C@@H]1[C@@]24OO3` (single isomer, unassigned), the figure is 16 nM; as for `C[C@H]1[C@H](c2cn(C)c3ccccc23)O[C@@H]2OC3(C)CC[C@H]4[C@H](C)CC[C@@H]1[C@@]24OO3` (single isomer, unassigned), 4 nM.
Still for that read-out and setting: as for `C=CCOc1ccc([C@@H]2O[C@@H]3OC4(C)CC[C@H]5[C@H](C)CC[C@@H]([C@H]2C)[C@@]35OO4)c(OCC=C)c1` (single isomer, unassigned), the figure is 6.6 nM; as for `CCc1ccc([C@@H]2O[C@@H]3OC4(C)CC[C@H]5[C@H](C)CC[C@@H]([C@H]2C)[C@@]35OO4)o1` (single isomer, unassigned), 8.6 nM; as for `CCOC(=O)Cn1cccc1[C@@H]1O[C@@H]2OC3(C)CC[C@H]4[C@H](C)CC[C@@H]([C@H]1C)[C@@]24OO3` (single isomer, unassigned), 9.1 nM.
With `C[C@H]1[C@H](c2cccs2)O[C@@H]2OC3(C)CC[C@H]4[C@H](C)CC[C@@H]1[C@@]24OO3` (single isomer, unassigned), 5.1 nM corresponded to half-maximal inhibition in the test on Plasmodium falciparum (IC50).
Still for that read-out and setting: as for `COc1ccc([C@@H]2O[C@@H]3OC4(C)CC[C@H]5[C@H](C)CC[C@@H]([C@H]2C)[C@@]35OO4)c(OC)c1` (single isomer, unassigned), the figure is 4.2 nM; as for `C[C@H]1[C@H]([CH2][Al]([CH3])[C]#Cc2ccc(F)cc2)O[C@@H]2O[C@]3(C)CC[C@H]4[C@H](C)CC[C@@H]1[C@@]24OO3`, 8.3 nM.
Compound `CCO[C@H]1O[C@@H]2O[C@@]3(C)CC[C@H]4[C@H](C)CC[C@@H]([C@H]1C)[C@@]24OO3` [ARTEMOTIL] gave an ED50 in the test on Plasmodium berghei of 0.3 mg/kg. In the test with Mus musculus [1], this compound returned an ED50 of 0.3 mg/kg and an ED90 of 0.5 mg/kg.
In turn, `CCN(CC)CCCC(C)Nc1ccnc2cc(Cl)ccc12` (stereo unspecified) [CHLOROQUINE] yielded an ED90 in the test with Mus musculus [1] of 3.1 mg/kg.
In the test on Plasmodium falciparum, `C[C@H]1[C@H](c2ccc(C(C)(C)C)o2)O[C@@H]2OC3(C)CC[C@H]4[C@H](C)CC[C@@H]1[C@@]24OO3` (single isomer, unassigned) displayed an IC50 of 10 nM.
In the test with Plasmodium falciparum, `COc1ccc2cc([C@@H]3O[C@@H]4OC5(C)CC[C@H]6[C@H](C)CC[C@@H]([C@H]3C)[C@@]46OO5)c(OC)cc2c1` (single isomer, unassigned) showed an IC50 of 9 nM.
With `C[C@@H]1CC[C@H]2[C@@H](C)C(=O)O[C@@H]3O[C@@]4(C)CC[C@@H]1[C@]32OO4` [ARTEMISININ], in the test with Mus musculus [1], it took a dose of 3 mg/kg to reach the 50% effect level (ED50) and the ED90 stood at 8.5 mg/kg.
In the case of `Cc1ccc([C@@H]2O[C@@H]3OC4(C)CC[C@H]5[C@H](C)CC[C@@H]([C@H]2C)[C@@]35OO4)o1` (single isomer, unassigned), in the test with Mus musculus [1], the 50% effect level (ED50) was put at a dose of 0.9 mg/kg and the ED90 is 2 mg/kg. Also, the midpoint of inhibition in the test with Plasmodium falciparum, the IC50, lay at 5.2 nM. In the test on Mus musculus [2], this compound had an ED50 of 15.5 mg/kg and an ED90 of 43 mg/kg.
In the test on Plasmodium falciparum, `CSc1ccc(C#[C][Al]([CH3])[CH2][C@@H]2O[C@@H]3O[C@]4(C)CC[C@H]5[C@H](C)CC[C@@H]([C@H]2C)[C@@]35OO4)cc1` registered an IC50 of 8.4 nM.
On to `C[C@H]1[C@H](c2ccco2)O[C@@H]2OC3(C)CC[C@H]4[C@H](C)CC[C@@H]1[C@@]24OO3` (single isomer, unassigned), for which the ED90 was 2 mg/kg in the test with Mus musculus [1] and 24 mg/kg in the test on Mus musculus [2]. This compound returned an IC50 in the test on Plasmodium falciparum of 1.4 nM.
As to `COc1cc(OC)c([C@@H]2O[C@@H]3OC4(C)CC[C@H]5[C@H](C)CC[C@@H]([C@H]2C)[C@@]35OO4)c(OC)c1` (single isomer, unassigned), the IC50 in the test with Plasmodium falciparum is 7.8 nM.
Compound `C[C@H]1[C@H](c2cccn2C)O[C@@H]2OC3(C)CC[C@H]4[C@H](C)CC[C@@H]1[C@@]24OO3` (single isomer, unassigned) yielded an ED50 with Mus musculus [1] of 0.7 mg/kg. Besides, the ED90 in the test on Mus musculus [1] is 1.2 mg/kg; with Mus musculus [2], 8.5 mg/kg. Besides, inhibition in the test with Plasmodium falciparum was half-maximal at 4.6 nM (IC50).
